The target in series [1] is Mitogen-activated protein kinase 14 (Homo sapiens, UniProt Q16539). In words: Inhibition of human recombinant p38alpha expressed in Escherichia coli using ATF2 as substrate by radiometric kinase assay.
The species named for another series is Homo sapiens. In words: Selectivity index, ratio of IC50 for human recombinant p38alpha to IC50 for human recombinant ALK5. The procedure, abridged: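 Ratio of IC50 values from two radiometric (33P) protein kinase assays run by a contract lab. ALK5 assay: human recombinant GST-fusion kinase domain expressed in Sf9 cells via baculovirus, with casein as substrate. p38α assay: untagged human recombinant enzyme expressed in E. coli and Ni-agarose purified, with ATF2 as substrate, tested up to 1 μM. Index = IC50 p38α / IC50 ALK5.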

The target in another series is T1, TGF-beta receptor type-1 (Homo sapiens, UniProt P36897).
T1 sequence (P36897 whole entry): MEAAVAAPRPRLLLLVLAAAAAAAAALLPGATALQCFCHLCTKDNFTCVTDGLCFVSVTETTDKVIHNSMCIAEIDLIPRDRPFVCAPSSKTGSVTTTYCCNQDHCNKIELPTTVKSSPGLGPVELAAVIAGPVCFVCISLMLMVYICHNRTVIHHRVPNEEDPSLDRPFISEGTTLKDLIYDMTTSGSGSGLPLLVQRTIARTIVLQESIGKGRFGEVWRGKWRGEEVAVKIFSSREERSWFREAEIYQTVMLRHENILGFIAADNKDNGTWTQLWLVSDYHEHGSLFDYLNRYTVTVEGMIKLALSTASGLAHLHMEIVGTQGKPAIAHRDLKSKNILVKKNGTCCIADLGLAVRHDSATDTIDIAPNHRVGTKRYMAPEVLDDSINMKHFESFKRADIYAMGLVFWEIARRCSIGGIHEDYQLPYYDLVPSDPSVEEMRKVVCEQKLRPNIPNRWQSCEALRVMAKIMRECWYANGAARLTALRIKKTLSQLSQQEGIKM
In words: Inhibition of human recombinant GST-fused ALK5 expressed in insect Sf9 cells using casein as substrate by radiometric kinase assay.

A short description of series [2]: Chemical stability of compound. Format: physicochemical.

Mitogen-activated protein kinase 14, sequence (Q16539 whole entry, the tested form may be a part): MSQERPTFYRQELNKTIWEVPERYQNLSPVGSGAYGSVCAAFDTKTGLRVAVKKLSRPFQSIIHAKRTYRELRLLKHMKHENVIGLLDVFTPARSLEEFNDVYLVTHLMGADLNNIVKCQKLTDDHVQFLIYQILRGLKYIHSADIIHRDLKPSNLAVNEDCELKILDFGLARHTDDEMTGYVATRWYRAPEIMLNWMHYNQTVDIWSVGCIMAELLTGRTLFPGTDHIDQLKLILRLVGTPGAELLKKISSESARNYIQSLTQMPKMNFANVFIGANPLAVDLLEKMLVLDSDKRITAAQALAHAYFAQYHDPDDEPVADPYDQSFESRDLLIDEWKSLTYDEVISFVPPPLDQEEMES

Turning to `Cc1cccc(-c2c(-c3ccc4nccnc4c3)cnn2CC(=O)Nc2cccc(C#N)c2)n1`, the values for the IC50 (in series [1]; at TGF-beta receptor type-1) were > 1000 nM and 737 nM, respectively. The Ratio IC50 in the series filed under Homo sapiens is > 1.
As to `Cc1cccc(-c2nn(CC(=S)Nc3cccc(C#N)c3)cc2-c2ccc3nc(C)c(C)nc3c2)n1`, the IC50 (in series [1]; on TGF-beta receptor type-1) was > 1000 nM throughout.
In the case of `Cc1cccc(-c2c(-c3ccc4nc(C)c(C)nc4c3)cnn2CC(=O)Nc2ccccc2)n1`, the IC50 (in series [1]; at TGF-beta receptor type-1) was > 1000 nM each time.
On to `Cc1cccc(-c2[nH]c(Cc3cccc(C(N)=O)c3)nc2-c2ccc3nccnc3c2)n1`, for which the Ratio IC50 in the series listed under Homo sapiens was 28.
Regarding `Cc1cccc(-c2nn(CC(=S)Nc3ccccc3)cc2-c2ccc3nccnc3c2)n1`, the results for the IC50 (in series [1]; at TGF-beta receptor type-1) were > 1000 nM and 13 nM, respectively. Besides, the Ratio IC50 in the series filed under Homo sapiens is > 77. The Stability result in series [2] is listed as “Stable”.
Consider `Cc1cccc(-c2nn(CC(=O)Nc3ccccc3)cc2-c2ccc3nc(C)c(C)nc3c2)n1`, for which the IC50 (in series [1]; at TGF-beta receptor type-1) was > 1000 nM throughout.
As for `Cc1cccc(-c2nn(CCC(=O)Nc3cccc(C#N)c3)cc2-c2ccc3nc(C)c(C)nc3c2)n1`, the IC50 (in series [1]; at TGF-beta receptor type-1) was > 1000 nM throughout.
As for `Cc1cccc(-c2nn(CC(=O)Nc3cccc(C#N)c3)cc2-c2ccc3nccnc3c2)n1`, the IC50 in series [1] is > 1000 nM; at TGF-beta receptor type-1, 153 nM. For the same compound, in the series filed under Homo sapiens, the Ratio IC50 was > 7.
`Cc1cccc(-c2nn(CC(=S)Nc3ccccc3)cc2-c2ccc3nc(C)c(C)nc3c2)n1`: the IC50 (in series [1]; at TGF-beta receptor type-1) was > 1000 nM throughout.
Regarding `Cc1cccc(-c2nn(CC(=O)Nc3cccc(C#N)c3)cc2-c2ccc3nc(C)c(C)nc3c2)n1`, the IC50 (in series [1]; on TGF-beta receptor type-1) was > 1000 nM throughout.
For `Cc1cccc(-c2nn(CC(=O)Nc3cccc(C(N)=O)c3)cc2-c2ccc3nc(C)c(C)nc3c2)n1`, the IC50 (in series [1]; on TGF-beta receptor type-1) was > 1000 nM in each case.
With `Cc1cccc(-c2c(-c3ccc4nc(C)c(C)nc4c3)cnn2CC(=O)Nc2cccc(C#N)c2)n1`, the IC50 (in series [1]; on TGF-beta receptor type-1) was > 1000 nM in each case.
Consider `Cc1cccc(-c2nn(CC(=S)Nc3cccc(C#N)c3)cc2-c2ccc3nccnc3c2)n1`, for which the IC50 is > 1000 nM in series [1] and 26 nM on TGF-beta receptor type-1. For the same compound, the Ratio IC50 in the series filed under Homo sapiens is > 38.
`Cc1cccc(-c2nn(CC(=O)Nc3cccc(C(N)=O)c3)cc2-c2ccc3nccnc3c2)n1`: the results for the half-inhibitory concentration (IC50) (in series [1]; at TGF-beta receptor type-1) were > 1000 nM and 48 nM, respectively. Moreover, in the series listed under Homo sapiens, the Ratio IC50 was > 21.
On to `Cc1cccc(-c2nn(CCC(=O)Nc3ccccc3)cc2-c2ccc3nccnc3c2)n1`, for which the IC50 in series [1] is > 1000 nM; on TGF-beta receptor type-1, 82 nM. In addition, the Ratio IC50 in the series filed under Homo sapiens was > 12.
As to `Cc1cccc(-c2c(-c3ccc4nccnc4c3)cnn2CC(=O)Nc2ccccc2)n1`, the half-maximal inhibitory concentration (IC50) in series [1] was > 1000 nM; on TGF-beta receptor type-1, 143 nM. The Ratio IC50 in the series listed under Homo sapiens was > 7.
For `Cc1cccc(-c2nn(CC(=O)Nc3ccccc3)cc2-c2ccc3nccnc3c2)n1`, the IC50 in series [1] was > 1000 nM; on TGF-beta receptor type-1, 38 nM. Also, the Ratio IC50 in the series listed under Homo sapiens was > 26.

Source of the values: ChEMBL document CHEMBL1821641, “Synthesis and biological evaluation of 1-substituted-3(5)-(6-methylpyridin-2-yl)-4-(quinoxalin-6-yl)pyrazoles as transforming growth factor-β type 1 receptor kinase inhibitors” (Eur J Med Chem, 2011).
